Assays:
[1] = Plasma pharmacokinetics in patients; assay type: in vivo, human; conditions: for half-life: human, plasma, po
Method in brief: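 Oral test compound was given as a single dose on day 1 (7-day run-in for terminal half-life), then QD from day 8. PPI cohort: rabeprazole 20 mg days 4-7, co-dosed day 8, intensive sampling day 8. Quantified by LC-MS/MS.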

[2] = tested on: phospho-AKT (pAKT) (S473) in platelet-rich plasma; assay: pAKT; assay type: in vivo, human
Method in brief: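 Patients took oral test compound QD on 21/28 or 28/28 schedules. Total AKT and pAKT (S473) were measured by Meso Scale Discovery immunoassay. Results are percent change in pAKT from baseline.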

[3] = tested on: tumor glucose uptake (FDG-PET); assay: FDG-PET tumor uptake; assay type: in vivo, human
Method in brief: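 Patients with advanced solid tumours received oral test compound once daily. FDG-PET/CT scans were taken at baseline and 1-4 h after dosing on days 22 and 55. Scans were centrally assessed by EORTC criteria, with SUVmax change as the measure. PIK3CA hotspot mutations in archival FFPE tumour DNA were typed by DxS allele-specific PCR, qRT-PCR or Sanger sequencing.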

advanced solid tumors = assay: Tumor response by RECIST v1.0 / modified RECIST; assay type: in vivo, human
mTOR kinase = conditions: read-out: inhibition constant (Ki) mTOR kinase; cited from earlier work
[4] = tested on: xenograft cancer models with PI3K-mutant, PTEN-null, and KRAS-mutant cell lines; conditions: multiple xenograft models; cited from earlier work
[5] = in vitro; weakly basic molecule; cited from earlier work

Cc1c(CN2CCN(C(=O)[C@H](C)O)CC2)sc2c(N3CCOCC3)nc(-c3cnc(N)nc3)nc12 [apitolisib]
half-life ([1]; mean terminal elimination half-life, patients): 11.3 h
half-life ([1]; terminal elimination half-life, range, patients): 3.26 to 45.4 h
time of peak mean plasma concentration after dose ([1]; oral, patients): 1 to 2 h
impact of PPI on apitolisib PK ([1]; rabeprazole 20 mg daily for 5 days, 6 patients): no significant impact
accumulation ([1]; repeated QD doses): less than 1.2
sustained pAKT inhibition ([2]; 40 mg 28/28): > 90%
doses with target modulation ([2]; in vivo): ≥ 16 mg
suppression of phosphorylated serine-473 AKT levels ([2]; platelet-rich plasma, within 4 hours, MTD 50 mg): ≥ 90%
patients with PIK3CA mutations with more than 25% mean decrease in SUVmax ([3]; 40 mg QD): 9/12
patients with decrease in FDG-PET uptake of >25% ([3]; 40 mg QD (21/32)): 66%
PIK3CA mutation patients with FDG-PET response ([3]; all dose cohorts (10 out of 14)): 71%
Median time on study (advanced solid tumors; 40 mg 28/28): 2.9 months
stable disease with tumor regression (advanced solid tumors; 40 mg 28/28): 20 patients
time on study, range (advanced solid tumors; 40 mg 28/28): 1-21.2 months
PRs (advanced solid tumors; 40 mg 28/28, 49 RECIST evaluable patients): Five
PD as best radiological response (advanced solid tumors; 14 evaluable patients with PIK3CA mutations, 40 mg 28/28): 3
PRs as best radiological response (advanced solid tumors; 14 evaluable patients with PIK3CA mutations, 40 mg 28/28, 1 confirmed): 3
PR rate in MPM patients (advanced solid tumors; MPM): 12%
Median time on study (advanced solid tumors; MPM, 30 mg 28/28): 4 months
time on study, range (advanced solid tumors; MPM, 30 mg 28/28): 0.5-38.9 months
patients on study for more than 6 months (advanced solid tumors; MPM, 30 mg 28/28 (8 patients)): 30%
partial response rate (advanced solid tumors; RP2D 40 mg QD): 10.2%
dose from which anti-tumor activity was apparent (advanced solid tumors; in vivo): 8 mg
response rate with enrichment for PIK3CA mutations (advanced solid tumors; in vivo): 18.8%
single agent response rate (advanced solid tumors; in vivo): 10-19%
time on apitolisib (advanced solid tumors; one patient, metastatic clear cell ovarian cancer, 40 mg 28/28): 282 days
maximal tumor shrinkage, change from baseline (advanced solid tumors; one patient, metastatic clear cell ovarian cancer, E545K PIK3CA, 40 mg 28/28): −48.3%
patients continuing on study for over 12 months (advanced solid tumors; stage 1 (3 patients)): 5%
partial responses (PR) (advanced solid tumors; stage 1, among 56 patients): 4
confirmed responses (advanced solid tumors; stage 1, 32 mg QD 21/28 and 50 mg QD 21/28): 2
Ki (mTOR kinase): 17.3 nM
Tumor growth inhibition [4]: Tumor growth inhibition has been demonstrated
drug solubility [5]: pH-dependent drug solubility

— publication PMC4876928 (Clinical cancer research : an official journal of the …, 2016)
